Converted amounts (≈) assume the structure as drawn.

Experimental findings from ChEMBL document CHEMBL1671636, “Role of ampD homologs in overproduction of AmpC in clinical isolates of Pseudomonas aeruginosa” (2008) are described below.

Format in all cases: functional
In assay [1] the test system is Pseudomonas aeruginosa. In words: Antimicrobial activity against Pseudomonas aeruginosa isolate GB61 obtained from patient with non-cystic fibrosis by broth microdilution method.
The subject of assay [2] is Pseudomonas aeruginosa. As to the kind of experiment: Antimicrobial activity against Pseudomonas aeruginosa isolate TX291 obtained from patient with non-cystic fibrosis by agar dilution method.
The subject of assay [3] is Pseudomonas aeruginosa. In words: Antimicrobial activity against Pseudomonas aeruginosa isolate TX292 obtained from patient with non-cystic fibrosis by agar dilution method.
The test system of assay [4] is Pseudomonas aeruginosa. As to the kind of experiment: Antimicrobial activity against Pseudomonas aeruginosa isolate 164CD obtained from patient with non-cystic fibrosis by agar dilution method. For orientation: In agar dilution, organisms are placed on agar that contains the substance at set levels.
For assay [5], the system named is Pseudomonas aeruginosa. In words: Antimicrobial activity against Pseudomonas aeruginosa PAO1 expressing beta-lactamase AmpD1 by disk diffusion method. An outline of the steps:
(§1)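 Each ampD homolog gene, from PAO1 or the clinical isolate, was tested in a plasmid model system. An AmpD-deficient E. coli strain (JRG582) carrying an inducible genetic system was complemented with the gene. Read-out was the ceftazidime inhibition zone diameter in mm; lack of complementation gives a ceftazidime-resistant phenotype.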
On the technique in general: In agar diffusion tests the substance spreads into inoculated agar from a disc or well.

For assay [6], the system named is Pseudomonas aeruginosa. In words: Antimicrobial activity against Pseudomonas aeruginosa isolate PA22 obtained from patient with cystic fibrosis harboring beta-lactamase AmpD1 Gly148ala and Asp183Tyr mutant by disk diffusion method. A digest of the protocol:
as §1

Assay [7] deals with Pseudomonas aeruginosa. As to the kind of experiment: Antimicrobial activity against Pseudomonas aeruginosa isolate PA367 obtained from patient with cystic fibrosis harboring beta-lactamase AmpD1 Gly148ala and Asp183Tyr mutant by disk diffusion method. An outline of the steps: as §1
In assay [8] the test system is Pseudomonas aeruginosa. In words: Antimicrobial activity against Pseudomonas aeruginosa isolate PA24 obtained from patient with cystic fibrosis harboring beta-lactamase AmpD1 12-nt deletion at nucleotide 5064908 and deletion of codons 144-147 by disk diffusion method. An outline of the steps:
as §1

Assay [9] deals with Pseudomonas aeruginosa. In words: Antimicrobial activity against Pseudomonas aeruginosa isolate PA113 harboring beta-lactamase AmpD1 Gly148Ala, Asp183Tyr mutant obtained from patient with cystic fibrosis by agar dilution method.
The subject of assay [10] is Pseudomonas aeruginosa. As to the kind of experiment: Antimicrobial activity against Pseudomonas aeruginosa isolate GB57 harboring beta-lactamase AmpD1 Val10Ile mutant obtained from patient with non-cystic fibrosis by Etest.
Assay [11] relates to Pseudomonas aeruginosa. In words: Antimicrobial activity against Pseudomonas aeruginosa isolate GB61 harboring beta-lactamase AmpD1 Gly148Ala mutant obtained from patient with non-cystic fibrosis by Etest.
Assay [12] has as its system Pseudomonas aeruginosa. In words: Antimicrobial activity against Pseudomonas aeruginosa isolate TX291 harboring beta-lactamase AmpD1 11-nt deletion at nt 5064907 and frameshift mutation obtained from patient with non-cystic fibrosis by agar dilution method.
Assay [13] deals with Pseudomonas aeruginosa. In words: Antimicrobial activity against Pseudomonas aeruginosa isolate TX292 harboring beta-lactamase AmpD1 11-nt deletion at nt 5064907 and frameshift mutation obtained from patient with non-cystic fibrosis by agar dilution method.
In assay [14] the test system is Pseudomonas aeruginosa. As to the kind of experiment: Antimicrobial activity against Pseudomonas aeruginosa isolate 164CD harboring beta-lactamase AmpD1 Leu32Pro, Gly46Ser, Gly148Ala mutant obtained from patient with non-cystic fibrosis by agar dilution method.
Assay [15] relates to Pseudomonas aeruginosa. As to the kind of experiment: Antimicrobial activity against Pseudomonas aeruginosa PAO1 expressing beta-lactamase AmpDh2 by disk diffusion method. A digest of the protocol:
as §1

Assay [16] relates to Pseudomonas aeruginosa. In words: Antimicrobial activity against Pseudomonas aeruginosa PAO1 expressing beta-lactamase AmpDh3 by disk diffusion method. A digest of the protocol:
as §1

Assay [17] deals with Pseudomonas aeruginosa. As to the kind of experiment: Antimicrobial activity against Pseudomonas aeruginosa isolate PA22 obtained from patient with cystic fibrosis harboring beta-lactamase AmpDh3 Asp137Gly, Ala219Thr mutant by disk diffusion method. A digest of the protocol:
as §1

Assay [18] deals with Pseudomonas aeruginosa. In words: Antimicrobial activity against Pseudomonas aeruginosa isolate PA367 obtained from patient with cystic fibrosis harboring beta-lactamase AmpDh3 Asp137Gly, Ala219Thr mutant by disk diffusion method. A digest of the protocol:
as §1

Assay [19] relates to Pseudomonas aeruginosa. As to the kind of experiment: Antimicrobial activity against Pseudomonas aeruginosa isolate PA24 obtained from patient with cystic fibrosis harboring beta-lactamase AmpDh3 Ala219Thr mutant by disk diffusion method. A digest of the protocol:
as §1

In assay [20] the test system is Pseudomonas aeruginosa. As to the kind of experiment: Antimicrobial activity against Pseudomonas aeruginosa isolate PA113 harboring beta-lactamase AmpDh3 Ala219Thr mutant obtained from patient with cystic fibrosis by agar dilution method.
For assay [21], the system named is Pseudomonas aeruginosa. In words: Antimicrobial activity against Pseudomonas aeruginosa isolate TX291 harboring beta-lactamase AmpDh3 Ala208Val mutant obtained from patient with non-cystic fibrosis by agar dilution method.
The test system of assay [22] is Pseudomonas aeruginosa. In words: Antimicrobial activity against Pseudomonas aeruginosa isolate 164CD harboring beta-lactamase AmpDh3 Ile67Thr mutant obtained from patient with non-cystic fibrosis by agar dilution method.
Assay [23] relates to Pseudomonas aeruginosa. In words: Antimicrobial activity against Pseudomonas aeruginosa PAO1 by agar dilution method.
Assay [24] has as its system Pseudomonas aeruginosa. In words: Antimicrobial activity against Pseudomonas aeruginosa isolate PA22 obtained from patient with cystic fibrosis by agar dilution method.
Assay [25] has as its system Pseudomonas aeruginosa. In words: Antimicrobial activity against Pseudomonas aeruginosa isolate PA367 obtained from patient with cystic fibrosis by agar dilution method.
Assay [26] relates to Pseudomonas aeruginosa. In words: Antimicrobial activity against Pseudomonas aeruginosa isolate PA24 obtained from patient with cystic fibrosis by agar dilution method.
The subject of assay [27] is Pseudomonas aeruginosa. In words: Antimicrobial activity against Pseudomonas aeruginosa isolate PA113 obtained from patient with cystic fibrosis by agar dilution method.
Assay [28] has as its system Pseudomonas aeruginosa. In words: Antimicrobial activity against Pseudomonas aeruginosa isolate GB57 obtained from patient with non-cystic fibrosis by broth microdilution method. On the technique in general: Dilution methods test growth across graded concentrations, often in twofold steps.
The test system of assay [29] is Pseudomonas aeruginosa. As to the kind of experiment: Antimicrobial activity against Pseudomonas aeruginosa isolate 164CD obtained from patient with non-cystic fibrosis by Etest.
Assay [30] deals with Pseudomonas aeruginosa. In words: Antimicrobial activity against Pseudomonas aeruginosa isolate GB57 obtained from patient with non-cystic fibrosis by Etest.
Assay [31] concerns Pseudomonas aeruginosa. As to the kind of experiment: Antimicrobial activity against Pseudomonas aeruginosa isolate GB61 obtained from patient with non-cystic fibrosis by Etest.
Assay [32] relates to Pseudomonas aeruginosa. In words: Antimicrobial activity against Pseudomonas aeruginosa isolate GB61 obtained from patient with non-cystic fibrosis by Etest in presence of beta-lactamase inhibitor Tazobactam.
Assay [33] concerns Pseudomonas aeruginosa. As to the kind of experiment: Antimicrobial activity against Pseudomonas aeruginosa isolate TX291 obtained from patient with non-cystic fibrosis by Etest in presence of beta-lactamase inhibitor Tazobactam.
Assay [34] concerns Pseudomonas aeruginosa. In words: Antimicrobial activity against Pseudomonas aeruginosa isolate TX292 obtained from patient with non-cystic fibrosis by Etest in presence of beta-lactamase inhibitor Tazobactam.
Assay [35] relates to Pseudomonas aeruginosa. As to the kind of experiment: Antimicrobial activity against Pseudomonas aeruginosa isolate 164CD obtained from patient with non-cystic fibrosis by Etest in presence of beta-lactamase inhibitor Tazobactam.
Assay [36] deals with Pseudomonas aeruginosa. In words: Antimicrobial activity against Pseudomonas aeruginosa PAO1 by Etest.
Assay [37] has as its system Pseudomonas aeruginosa. In words: Antimicrobial activity against Pseudomonas aeruginosa PAO1 by agar dilution method in presence of beta-lactamase inhibitor Tazobactam.
In assay [38] the test system is Pseudomonas aeruginosa. As to the kind of experiment: Antimicrobial activity against Pseudomonas aeruginosa isolate PA22 obtained from patient with cystic fibrosis by agar dilution method in presence of beta-lactamase inhibitor Tazobactam.
The subject of assay [39] is Pseudomonas aeruginosa. As to the kind of experiment: Antimicrobial activity against Pseudomonas aeruginosa isolate PA367 obtained from patient with cystic fibrosis by agar dilution method in presence of beta-lactamase inhibitor Tazobactam.
Assay [40] has as its system Pseudomonas aeruginosa. As to the kind of experiment: Antimicrobial activity against Pseudomonas aeruginosa isolate PA24 obtained from patient with cystic fibrosis by agar dilution method in presence of beta-lactamase inhibitor Tazobactam.
For assay [41], the system named is Pseudomonas aeruginosa. In words: Antimicrobial activity against Pseudomonas aeruginosa isolate PA113 obtained from patient with cystic fibrosis by agar dilution method in presence of beta-lactamase inhibitor Tazobactam.
In assay [42] the test system is Pseudomonas aeruginosa. As to the kind of experiment: Antimicrobial activity against Pseudomonas aeruginosa isolate GB57 obtained from patient with non-cystic fibrosis by Etest in presence of beta-lactamase inhibitor Tazobactam.

One may read the MIC as the lowest concentration that inhibits growth of the organism. For the compound `CC(C)(O/N=C(\C(=O)N[C@@H]1C(=O)N2C(C(=O)[O-])=C(C[n+]3ccccc3)CS[C@H]12)c1csc(N)n1)C(=O)O` [CEFTAZIDIME], the MIC against Pseudomonas aeruginosa [1] turned out to be 128 µg/mL (≈ 234 µM); against Pseudomonas aeruginosa [2], 32 µg/mL (≈ 58.5 µM); with Pseudomonas aeruginosa [3] it was 32 µg/mL (≈ 58.5 µM); with Pseudomonas aeruginosa [4], 128 µg/mL (≈ 234 µM); in the assay with Pseudomonas aeruginosa [23] it was 1 µg/mL (≈ 1.83 µM); with Pseudomonas aeruginosa [24], 16 µg/mL (≈ 29.3 µM). Besides, the MIC is 32 µg/mL (≈ 58.5 µM) in the assay on Pseudomonas aeruginosa [25], 128 µg/mL (≈ 234 µM) in the assay on Pseudomonas aeruginosa [26], 32 µg/mL (≈ 58.5 µM) in the assay on Pseudomonas aeruginosa [27] and more than 128 µg/mL in the assay on Pseudomonas aeruginosa [28]. Further, the “diameter of the inhibition zone (DIZ)” value was determined as 17 mm with Pseudomonas aeruginosa [5]; 8 mm in the assay on Pseudomonas aeruginosa [6]; 8 mm in the assay with Pseudomonas aeruginosa [7]; 6 mm in the assay on Pseudomonas aeruginosa [8]; 8 mm in the assay with Pseudomonas aeruginosa [9]; 10 mm with Pseudomonas aeruginosa [10]. Moreover, the “diameter of the inhibition zone (DIZ)” value was 12 mm in the assay with Pseudomonas aeruginosa [11]; 11 mm with Pseudomonas aeruginosa [12]; 11 mm with Pseudomonas aeruginosa [13]; 8 mm in the assay on Pseudomonas aeruginosa [14]; 6 mm in the assay on Pseudomonas aeruginosa [15]; 18 mm with Pseudomonas aeruginosa [16]. For the same compound, the “diameter of the inhibition zone (DIZ)” value with Pseudomonas aeruginosa [17] was found to be 10 mm; in the assay on Pseudomonas aeruginosa [18] it was 10 mm; in the assay with Pseudomonas aeruginosa [19] it was 9 mm; with Pseudomonas aeruginosa [20], 9 mm; in the assay with Pseudomonas aeruginosa [21] it was 8 mm; with Pseudomonas aeruginosa [22] it was 10 mm.
Turning to `CO/N=C(\C(=O)N[C@@H]1C(=O)N2C(C(=O)[O-])=C(C[N+]3(C)CCCC3)CS[C@H]12)c1csc(N)n1` [CEFEPIME], the MIC with Pseudomonas aeruginosa [2] is 32 µg/mL (≈ 66.6 µM); in the assay with Pseudomonas aeruginosa [3], 32 µg/mL (≈ 66.6 µM); against Pseudomonas aeruginosa [29], more than 256 µg/mL; with Pseudomonas aeruginosa [23], 1 µg/mL (≈ 2.08 µM); against Pseudomonas aeruginosa [24] it was 16 µg/mL (≈ 33.3 µM); in the assay on Pseudomonas aeruginosa [25] it was 16 µg/mL (≈ 33.3 µM). Besides, the MIC in the assay with Pseudomonas aeruginosa [26] is 64 µg/mL (≈ 133 µM); against Pseudomonas aeruginosa [27], 16 µg/mL (≈ 33.3 µM); against Pseudomonas aeruginosa [30], more than 256 µg/mL; with Pseudomonas aeruginosa [31], 32 µg/mL (≈ 66.6 µM).
In the case of `CCN1CCN(C(=O)N[C@@H](C(=O)N[C@@H]2C(=O)N3[C@@H]2SC(C)(C)[C@@H]3C(=O)O)c2ccccc2)C(=O)C1=O` [PIPERACILLIN], the MIC with Pseudomonas aeruginosa [32] is more than 256 µg/mL; in the assay with Pseudomonas aeruginosa [2], 256 µg/mL (≈ 495 µM); in the assay on Pseudomonas aeruginosa [33], more than 256 µg/mL; in the assay with Pseudomonas aeruginosa [3], 256 µg/mL (≈ 495 µM); with Pseudomonas aeruginosa [34], more than 256 µg/mL; with Pseudomonas aeruginosa [4] it was more than 1020 µg/mL. Besides, the MIC in the assay on Pseudomonas aeruginosa [35] was more than 256 µg/mL; in the assay with Pseudomonas aeruginosa [36], 4 µg/mL (≈ 7.73 µM); in the assay on Pseudomonas aeruginosa [37], 4 µg/mL; with Pseudomonas aeruginosa [24] it was 128 µg/mL (≈ 247 µM); in the assay with Pseudomonas aeruginosa [38] it was 64 µg/mL; against Pseudomonas aeruginosa [25] it was 64 µg/mL (≈ 124 µM). Moreover, the MIC with Pseudomonas aeruginosa [39] was 64 µg/mL; against Pseudomonas aeruginosa [26], 256 µg/mL (≈ 495 µM); in the assay on Pseudomonas aeruginosa [40], 128 µg/mL; with Pseudomonas aeruginosa [27], 128 µg/mL (≈ 247 µM); with Pseudomonas aeruginosa [41] it was 64 µg/mL; with Pseudomonas aeruginosa [30] it was more than 256 µg/mL. Besides, the MIC in the assay on Pseudomonas aeruginosa [42] and with Pseudomonas aeruginosa [31] was more than 256 µg/mL each time.
With `C[C@H]1[C@H](NC(=O)/C(=N\OC(C)(C)C(=O)O)c2csc(N)n2)C(=O)N1S(=O)(=O)O` [AZTREONAM], the MIC in the assay with Pseudomonas aeruginosa [2] was 64 µg/mL (≈ 147 µM); in the assay on Pseudomonas aeruginosa [3], 64 µg/mL (≈ 147 µM); with Pseudomonas aeruginosa [29] it was more than 256 µg/mL; against Pseudomonas aeruginosa [23] it was 4 µg/mL (≈ 9.19 µM); against Pseudomonas aeruginosa [24], 4 µg/mL (≈ 9.19 µM); in the assay with Pseudomonas aeruginosa [25] it was 4 µg/mL (≈ 9.19 µM). Also, the MIC is 128 µg/mL (≈ 294 µM) against Pseudomonas aeruginosa [26], 16 µg/mL (≈ 36.7 µM) in the assay with Pseudomonas aeruginosa [27], more than 256 µg/mL with Pseudomonas aeruginosa [30] and 48 µg/mL (≈ 110 µM) in the assay on Pseudomonas aeruginosa [31].
